Common to all, as to type: ADME
In data set [1] the target is T1, Solute carrier family 15 member 1 (Rattus norvegicus, UniProt P51574).
T1 sequence (P51574 whole entry): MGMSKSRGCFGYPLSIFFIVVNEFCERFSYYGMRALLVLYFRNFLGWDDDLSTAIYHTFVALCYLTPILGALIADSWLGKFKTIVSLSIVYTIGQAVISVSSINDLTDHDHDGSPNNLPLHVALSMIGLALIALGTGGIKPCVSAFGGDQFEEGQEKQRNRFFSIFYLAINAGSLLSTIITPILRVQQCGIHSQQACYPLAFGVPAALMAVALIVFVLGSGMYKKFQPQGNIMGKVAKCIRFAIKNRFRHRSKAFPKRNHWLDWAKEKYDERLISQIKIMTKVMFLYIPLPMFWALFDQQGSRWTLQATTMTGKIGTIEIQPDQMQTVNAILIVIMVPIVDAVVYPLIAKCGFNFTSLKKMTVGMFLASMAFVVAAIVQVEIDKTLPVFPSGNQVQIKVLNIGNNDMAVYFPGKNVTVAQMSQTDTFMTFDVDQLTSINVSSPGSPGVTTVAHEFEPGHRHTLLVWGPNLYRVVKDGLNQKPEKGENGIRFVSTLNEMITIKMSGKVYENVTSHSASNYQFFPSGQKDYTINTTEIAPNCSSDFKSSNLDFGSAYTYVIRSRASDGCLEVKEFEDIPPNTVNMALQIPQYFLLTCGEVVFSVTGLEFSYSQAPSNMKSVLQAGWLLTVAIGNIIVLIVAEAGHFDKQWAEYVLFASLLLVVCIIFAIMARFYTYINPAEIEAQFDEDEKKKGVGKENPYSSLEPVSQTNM
Kind of data set: Drug uptake in Pichia pastoris GS115 expressing rat recombinant PEPT1 at 5 uM after 30s by dual-channel liquid scintillation counting analysis in presence of acyclovir relative to control. Particulars: in vivo, 0.5 min. In a few lines:
(§1)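 [3H]GlySar 5.0 µM final, 30-s uptake at 24°C in 100 mM potassium phosphate pH 6.5, with or without a potential inhibitor at 10 mM. Cells are methanol-induced transformants. Values are vector-subtracted and expressed as percent of buffer control. Mean ± SE (n=3). ANOVA with Dunnett's test.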

Data set [2] deals with T2, Solute carrier family 15 member 1 (Mus musculus, UniProt Q9JIP7).
T2 sequence (Q9JIP7 whole entry): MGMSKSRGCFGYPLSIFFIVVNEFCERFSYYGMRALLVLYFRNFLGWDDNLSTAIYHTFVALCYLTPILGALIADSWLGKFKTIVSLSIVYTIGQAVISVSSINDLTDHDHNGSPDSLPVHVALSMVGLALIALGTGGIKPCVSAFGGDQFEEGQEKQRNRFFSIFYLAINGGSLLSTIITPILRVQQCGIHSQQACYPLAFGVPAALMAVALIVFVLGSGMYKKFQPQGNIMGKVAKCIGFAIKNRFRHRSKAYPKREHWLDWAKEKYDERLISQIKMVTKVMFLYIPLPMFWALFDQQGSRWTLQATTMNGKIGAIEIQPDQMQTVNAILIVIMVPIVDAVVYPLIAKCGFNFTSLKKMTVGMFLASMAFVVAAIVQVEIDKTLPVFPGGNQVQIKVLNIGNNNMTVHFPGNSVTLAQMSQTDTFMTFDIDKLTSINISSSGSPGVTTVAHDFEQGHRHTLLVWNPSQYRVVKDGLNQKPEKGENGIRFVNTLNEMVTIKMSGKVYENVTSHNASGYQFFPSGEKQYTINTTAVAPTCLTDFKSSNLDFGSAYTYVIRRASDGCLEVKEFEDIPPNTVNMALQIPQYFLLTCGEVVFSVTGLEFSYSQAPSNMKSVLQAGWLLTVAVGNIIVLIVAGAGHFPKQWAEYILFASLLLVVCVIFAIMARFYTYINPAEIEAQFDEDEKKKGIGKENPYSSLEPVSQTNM
Description: Drug uptake in Pichia pastoris GS115 expressing mouse recombinant PEPT1 at 5 uM after 30s by dual-channel liquid scintillation counting analysis relative to control. Particulars: in vivo, 0.5 min. In a few lines:
as §1

For data set [3], the target named is T3, Solute carrier family 15 member 1 (Homo sapiens, UniProt P46059).
T3 sequence (P46059 whole entry): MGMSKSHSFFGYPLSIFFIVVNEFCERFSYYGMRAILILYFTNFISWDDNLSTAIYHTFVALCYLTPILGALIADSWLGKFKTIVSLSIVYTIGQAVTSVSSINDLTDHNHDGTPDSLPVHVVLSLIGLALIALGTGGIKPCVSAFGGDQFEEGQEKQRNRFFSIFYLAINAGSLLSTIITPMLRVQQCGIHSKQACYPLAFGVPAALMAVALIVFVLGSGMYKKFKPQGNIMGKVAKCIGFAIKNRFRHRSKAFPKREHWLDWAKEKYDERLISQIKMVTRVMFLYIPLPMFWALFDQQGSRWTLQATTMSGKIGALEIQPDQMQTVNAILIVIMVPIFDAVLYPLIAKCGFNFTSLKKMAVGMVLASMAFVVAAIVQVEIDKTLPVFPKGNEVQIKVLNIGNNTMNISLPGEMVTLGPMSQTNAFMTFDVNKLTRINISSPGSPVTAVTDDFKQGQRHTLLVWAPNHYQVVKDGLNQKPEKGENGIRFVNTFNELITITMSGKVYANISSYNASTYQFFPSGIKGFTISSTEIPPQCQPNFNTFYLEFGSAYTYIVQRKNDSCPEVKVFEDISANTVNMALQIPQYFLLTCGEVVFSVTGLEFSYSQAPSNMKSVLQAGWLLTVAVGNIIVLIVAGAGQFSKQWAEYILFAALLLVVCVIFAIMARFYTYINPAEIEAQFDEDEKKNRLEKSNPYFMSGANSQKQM
Kind of data set: Drug uptake in Pichia pastoris GS115 expressing human recombinant PEPT1 at 5 uM after 30s by dual-channel liquid scintillation counting analysis in presence of TEA relative to control. Particulars: 0.5 min. In a few lines:
as §1

In data set [4] the target is T2, Solute carrier family 15 member 1. Description: Drug uptake in Pichia pastoris GS115 expressing mouse recombinant PEPT1 at 5 uM after 30s by dual-channel liquid scintillation counting analysis in presence of glycine relative to control. Particulars: in vivo, 0.5 min. In a few lines: as §1
Data set [5] shares this target. Description: Drug uptake in Pichia pastoris GS115 expressing mouse recombinant PEPT1 at 5 uM after 30s by dual-channel liquid scintillation counting analysis in presence of acyclovir relative to control. Particulars: 0.5 min. In short, it runs like this: as §1
The target of data set [6] is T3, Solute carrier family 15 member 1. Kind of data set: Drug uptake in Pichia pastoris GS115 expressing human recombinant PEPT1 at 5 uM after 30s by dual-channel liquid scintillation counting analysis in presence of elacridar relative to control. Particulars: 0.5 min. In a few lines:
as §1

In data set [7] the target is T1, Solute carrier family 15 member 1. Kind of data set: Drug uptake in Pichia pastoris GS115 expressing rat recombinant PEPT1 at 5 uM after 30s by dual-channel liquid scintillation counting analysis in presence of valacyclovir relative to control. Particulars: 0.5 min. In a few lines: (§2)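 Rat PEPT1 (pPIC3.5K-rPept1) in GS115 His+Mut+ transformant, methanol-induced 20-24 hr in BMMY at 30°C, washed into 100 mM potassium phosphate pH 6.5. [3H]GlySar final 5.0 µM with inhibitor at 10 mM, 30 sec at 24°C. Counts taken by liquid scintillation after 24 hr standing. Values are vector-subtracted and given as % of buffer control. Mean ± SE, n=3.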

The target is the same in data set [8]. Kind of data set: Drug uptake in Pichia pastoris GS115 expressing rat recombinant PEPT1 at 5 uM after 30s by dual-channel liquid scintillation counting analysis in presence of glycine relative to control. Particulars: 0.5 min. In short, it runs like this:
as §2

Each structure is given as a SMILES string.

With `[3H]C(C(=O)O)N(C)C(=O)CN` (stereo not drawn), the Drug uptake in data set [1] is 109%; in data set [2] it was 100%; in data set [3], 113%; in data set [4] it was 104%; in data set [5], 99.8%; in data set [6] it was 100%. Moreover, the Drug uptake in data set [7] came out at 5.5%; in data set [8], 91.5%.

These data come from ChEMBL document CHEMBL3526053, “Species-dependent uptake of glycylsarcosine but not oseltamivir in Pichia pastoris expressing the rat, mouse, and human intestinal peptide transporter PEPT1” (Drug Metab Dispos, 2012).
